One assay concerns SK-OV-3. In words: Antiproliferative activity against human SK-OV-3 cells assessed as cell viability measured after 72 hrs by SRB assay. The class given is functional, cell-based. The procedure, abridged: (§1)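 SRB colorimetric assay on ATCC-sourced cell lines kept in RPMI or DMEM with 10% heat-inactivated FBS, penicillin 100 units/mL and streptomycin at 37 °C in humidified 5% CO2. Preliminary screen: each compound tested in triplicate at two fixed concentrations (10 and 100). Read-out is percent cell viability.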

Assay [1] has as its target T1, Carbonic anhydrase 9 (Homo sapiens, UniProt Q16790). In words: Inhibition of recombinant human CA9 pre-incubated for 15 mins measured by phenol red dye based stopped flow CO2 hydration assay.
The test system of assay [2] is MDA-MB-231. The assay is described as follows: cells. As to conditions: Homo sapiens, MDA-MB-231, 72 h.
Assay [3] deals with T47D. In words: Antiproliferative activity against human T47D cells assessed as cell viability measured after 72 hrs by SRB assay. The class given is functional, cell-based. In short, it runs like this: as §1
The subject of another assay is A549. In words: Antiproliferative activity against human A549 cells assessed as cell viability measured after 72 hrs by SRB assay. The class given is functional, cell-based. The procedure, abridged: as §1
The next assay concerns HeLa. The assay is described as follows: Antiproliferative activity against human HeLa cells assessed as cell viability measured after 72 hrs by SRB assay. The class given is functional, cell-based. In short, it runs like this: as §1
The subject of another assay is HL-60. The assay is described as follows: Antiproliferative activity against human HL-60 cells assessed as cell viability measured after 72 hrs by SRB assay. The assay is classed as functional, cell-based. In short, it runs like this:
as §1

Assay [4] concerns MDA-MB-231. In words: Antiproliferative activity against human MDA-MB-231 cells assessed as cell viability measured after 72 hrs by SRB assay. The class given is functional, cell-based. The procedure, abridged:
as §1

In the next assay the test system is MCF7. In words: Antiproliferative activity against human MCF7 cells assessed as cell viability measured after 72 hrs by SRB assay. The class given is functional, cell-based. The procedure, abridged: as §1
The subject of assay [5] is T47D. The assay is described as follows: cells. As to conditions: Homo sapiens, 72 h.
The test system of another assay is COLO 205. The assay is described as follows: Antiproliferative activity against human COLO 205 cells assessed as cell viability measured after 72 hrs by SRB assay. The class given is functional, cell-based. In short, it runs like this: as §1
Assay [6] concerns the target T1, Carbonic anhydrase 9. The assay is described as follows: Inhibition of recombinant human CA9 pre-incubated for 6 hrs measured by phenol red dye based stopped flow CO2 hydration assay. In short, it runs like this: (§2)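 Stopped-flow CO2 hydration at 0.2 mM phenol red (557 nm) in 20 mM Hepes pH 7.5 with 20 mM Na2SO4, initial rates followed for 10–100 s. CO2 1.7–17 mM; ≥6 traces of the first 5–10% of reaction per inhibitor; uncatalysed rate subtracted. Inhibitor diluted in assay buffer down to 0.01 nM, preincubated with enzyme 6 h at room temperature. Values are means of 3 assays.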

In the next assay the target is Carbonic anhydrase 2 (Homo sapiens, UniProt P00918). In words: Inhibition of recombinant human CA2 pre-incubated for 6 hrs measured by phenol red dye based stopped flow CO2 hydration assay. The procedure, abridged:
as §2

A further assay concerns the target Carbonic anhydrase 1 (Homo sapiens, UniProt P00915). The assay is described as follows: Inhibition of recombinant human CA1 pre-incubated for 6 hrs measured by phenol red dye based stopped flow CO2 hydration assay. In short, it runs like this: as §2
The target of a further assay is Carbonic anhydrase 12 (Homo sapiens, UniProt O43570). The assay is described as follows: Inhibition of recombinant human CA12 pre-incubated for 6 hrs measured by phenol red dye based stopped flow CO2 hydration assay. The procedure, abridged: as §2
Chain of Carbonic anhydrase 12 (O43570 whole entry): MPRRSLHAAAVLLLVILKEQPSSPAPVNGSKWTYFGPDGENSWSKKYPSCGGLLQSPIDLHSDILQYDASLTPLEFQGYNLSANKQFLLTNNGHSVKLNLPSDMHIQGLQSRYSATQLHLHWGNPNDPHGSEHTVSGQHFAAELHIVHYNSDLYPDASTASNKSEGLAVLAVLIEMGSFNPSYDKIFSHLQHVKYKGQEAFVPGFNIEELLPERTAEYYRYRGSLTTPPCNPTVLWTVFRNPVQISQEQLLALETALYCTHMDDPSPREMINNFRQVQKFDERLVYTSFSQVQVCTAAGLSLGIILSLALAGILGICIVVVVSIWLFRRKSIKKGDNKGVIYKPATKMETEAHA
The subject of assay [7] is T47D. The assay is described as follows: Induction of cell cycle arrest in human T47D cells assessed as accumulation of cells in sub-G1 phase at […] uM measured after 24 hrs by DNA flow cytometry assay (reference value: 2.41%). The class given is functional.
Assay [8] deals with T47D. The assay is described as follows: Induction of apoptosis in human T47D cells assessed as viable cells at […] uM measured after 24 hrs by Annexin V-FITC stain based flow cytometry method. As to conditions: dose 2.45 µM. The class given is functional, cell-based.
The test system of assay [9] is T47D. In words: Induction of apoptosis in human T47D cells assessed as necrotic cells at […] uM measured after 24 hrs by Annexin V-FITC stain based flow cytometry method (reference value: 1.91%). The assay is classed as functional.
Assay [10] has as its system T47D. The assay is described as follows: Induction of apoptosis in human T47D cells assessed as late apoptotic cells at […] uM measured after 24 hrs by Annexin V-FITC stain based flow cytometry method (reference value: 0.17%). The assay is classed as functional.
Assay [11] relates to T47D. The assay is described as follows: Induction of apoptosis in human T47D cells assessed as early apoptotic cells at […] uM measured after 24 hrs by Annexin V-FITC stain based flow cytometry method (reference value: 0.39%). The class given is functional.
The test system of assay [12] is T47D. In words: Induction of cell cycle arrest in human T47D cells assessed as accumulation of cells in G2/M phase at […] uM measured after 24 hrs by DNA flow cytometry assay (reference value: 16.59%). The class given is functional.
Assay [13] relates to T47D. The assay is described as follows: Induction of apoptosis in human T47D cells assessed as viable cells at […] uM measured after 24 hrs by Annexin V-FITC stain based flow cytometry method relative to control. The class given is functional, cell-based. Conditions: dose 7.56 µM.

The source made the active and inactive calls. The rule behind the calls is not given here.

Chain of Carbonic anhydrase 1 (P00915 whole entry): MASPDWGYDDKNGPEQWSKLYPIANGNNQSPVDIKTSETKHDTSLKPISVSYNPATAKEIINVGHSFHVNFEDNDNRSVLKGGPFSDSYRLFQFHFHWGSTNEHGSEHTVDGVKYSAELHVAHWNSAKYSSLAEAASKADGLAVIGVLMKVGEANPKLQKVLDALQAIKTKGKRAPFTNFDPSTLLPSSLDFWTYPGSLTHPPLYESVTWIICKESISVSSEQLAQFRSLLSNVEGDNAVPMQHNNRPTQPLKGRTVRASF

Turning to `NS(=O)(=O)c1ccc(-n2cc(Cn3cc(F)c(=O)[nH]c3=O)nn2)cc1`, the “growth inhibition (GI)” value with SK-OV-3, in the assay with A549, in the assay with HeLa, in the assay on HL-60, in the assay on MCF7 and in the assay with COLO 205 was “inactive” throughout. Also, the Ki on Carbonic anhydrase 9 [1] came to 0.47 nM. For the same molecule, the IC50 with MDA-MB-231 [2] was found to be 22800 nM; with T47D [5], 33500 nM. The “growth inhibition (GI)” value in the assay with T47D [3] and with MDA-MB-231 [4] was “Active” throughout.

For `Cc1cc(=O)oc2cc(-n3cc(Cn4cc(F)c(=O)[nH]c4=O)nn3)ccc12`, the Ki at Carbonic anhydrase 9 [6] was 173 nM; at Carbonic anhydrase 2 it was above 10000 nM; at Carbonic anhydrase 1, above 10000 nM; at Carbonic anhydrase 12, 408 nM.

For `NS(=O)(=O)c1ccc(-n2cc(Cn3cc(F)c(=O)[nH]c3=O)nn2)c(Cl)c1`, the Ki at Carbonic anhydrase 9 [1] was found to be 11.2 nM.

Consider `NS(=O)(=O)c1ccc(CCN(Cc2ccccc2)C(=O)Cn2cc(F)c(=O)[nH]c2=O)cc1`, for which, at Carbonic anhydrase 9 [1], the Ki came to 3.5 nM.

Regarding `N#Cc1ccc(CN(CCc2ccc(S(N)(=O)=O)cc2)C(=O)Cn2cc(F)c(=O)[nH]c2=O)cc1`, on Carbonic anhydrase 9 [1], the Ki was determined as 4.9 nM.

Regarding `COc1ccc(CN(CCc2ccc(S(N)(=O)=O)cc2)C(=O)Cn2cc(F)c(=O)[nH]c2=O)cc1`, the “growth inhibition (GI)” value in the assay on SK-OV-3, in the assay on A549, with HeLa, with HL-60, in the assay on MCF7 and with COLO 205 was “inactive” throughout. Further, on Carbonic anhydrase 9 [1], the Ki was 1.9 nM. Moreover, the IC50 in the assay with MDA-MB-231 [2] is 6860 nM; in the assay on T47D [5], 2450 nM. Besides, the Activity is given as 18.04% with T47D [7] (2.45 µM); 2.51% in the assay on T47D [9] (2.45 µM); 12.19% with T47D [10] (2.45 µM); 7.31% in the assay with T47D [11] (2.45 µM); 35.47% in the assay with T47D [12] (2.45 µM). The “growth inhibition (GI)” value in the assay with T47D [3] and with MDA-MB-231 [4] was “Active” throughout. Besides, the outcome in the assay with T47D [8] was Active.

For the molecule `CN(C)c1ccc(CN(CCc2ccc(S(N)(=O)=O)cc2)C(=O)Cn2cc(F)c(=O)[nH]c2=O)cc1`, the Ki at Carbonic anhydrase 9 [1] stood at 26.8 nM.

Consider `NS(=O)(=O)c1ccc(NC(=O)Cn2cc(F)c(=O)[nH]c2=O)cc1`, for which the Ki at Carbonic anhydrase 9 [1] stood at 4.8 nM.

In the case of `O=C(Cn1cc(F)c(=O)[nH]c1=O)Oc1ccc2ccc(=O)oc2c1`, the Ki is 36.8 nM at Carbonic anhydrase 9 [6], above 10000 nM on Carbonic anhydrase 2, above 10000 nM at Carbonic anhydrase 1 and 14.4 nM at Carbonic anhydrase 12.

`NS(=O)(=O)c1ccc(CCN(Cc2ccc(Cl)cc2)C(=O)Cn2cc(F)c(=O)[nH]c2=O)cc1`: the “growth inhibition (GI)” value in the assay on SK-OV-3, with A549, in the assay on HeLa, in the assay with HL-60, in the assay with MCF7 and in the assay on COLO 205 was “inactive” throughout. Further, the Ki at Carbonic anhydrase 9 [1] was 4.2 nM. For the same molecule, the IC50 in the assay on MDA-MB-231 [2] is 40900 nM; in the assay with T47D [5], 18900 nM. Also, the “growth inhibition (GI)” value with T47D [3] and in the assay on MDA-MB-231 [4] was “Active” each time.

`Cc1cc(=O)oc2cc(NC(=O)Cn3cc(F)c(=O)[nH]c3=O)ccc12`: the Ki on Carbonic anhydrase 9 [6] was 16.5 nM; on Carbonic anhydrase 2, above 10000 nM; on Carbonic anhydrase 1, above 10000 nM; at Carbonic anhydrase 12 it was 23.2 nM. Moreover, the “growth inhibition (GI)” value in the assay with SK-OV-3, in the assay with A549, in the assay on HeLa, in the assay with HL-60, in the assay on MCF7 and with COLO 205 was “inactive” throughout. In addition, the IC50 with MDA-MB-231 [2] was determined as 32000 nM; in the assay on T47D [5], 13200 nM. Also, the “growth inhibition (GI)” value in the assay on T47D [3] and in the assay with MDA-MB-231 [4] was “Active” each time.

On to `NS(=O)(=O)c1ccc(CCN(Cc2ccc(F)cc2)C(=O)Cn2cc(F)c(=O)[nH]c2=O)cc1`, for which the inhibition constant (Ki) on Carbonic anhydrase 9 [1] was 11.8 nM.

In the case of `NS(=O)(=O)c1ccc(CNC(=O)Cn2cc(F)c(=O)[nH]c2=O)cc1`, on Carbonic anhydrase 9 [1], the Ki is 29.2 nM.

Take `NS(=O)(=O)c1ccc(-n2cc(Cn3cc(F)c(=O)[nH]c3=O)nn2)c(Br)c1`: the Ki at Carbonic anhydrase 9 [1] came out at 3.8 nM.

Regarding `NS(=O)(=O)c1cccc(NC(=O)Cn2cc(F)c(=O)[nH]c2=O)c1`, the Ki at Carbonic anhydrase 9 [1] worked out at 44.7 nM.

For the molecule `NS(=O)(=O)c1ccc(CCNC(=O)Cn2cc(F)c(=O)[nH]c2=O)cc1`, the Ki at Carbonic anhydrase 9 [1] was found to be 24.8 nM.

With `NS(=O)(=O)c1ccc(O)c(NC(=O)Cn2cc(F)c(=O)[nH]c2=O)c1`, the “growth inhibition (GI)” value with SK-OV-3, with A549, in the assay on HeLa, in the assay on HL-60, in the assay with MCF7 and in the assay with COLO 205 was “inactive” each time. The result in the assay on T47D [13] was Active. Also, on Carbonic anhydrase 9 [1], the Ki turned out to be 453 nM. The results for the IC50 in the assay on MDA-MB-231 [2] and in the assay on T47D [5] were 25500 nM and 7560 nM, respectively. The Activity with T47D [7] (7.56 µM) worked out at 12.72%; in the assay with T47D [9] (7.56 µM), 1.36%; with T47D [10] (7.56 µM), 9.62%; in the assay with T47D [11] (7.56 µM) it was 3.59%; in the assay with T47D [12] (7.56 µM) it was 26.83%. The “growth inhibition (GI)” value in the assay on T47D [3] and with MDA-MB-231 [4] was “Active” in each case.

As to `NS(=O)(=O)c1cccc(-n2cc(Cn3cc(F)c(=O)[nH]c3=O)nn2)c1`, on Carbonic anhydrase 9 [1], the Ki was 105 nM.

The values above are taken from ChEMBL document CHEMBL4765260, “Inclusion of a 5-fluorouracil moiety in nitrogenous bases derivatives as human carbonic anhydrase IX and XII inhibitors produced a targeted action against MDA-MB-231 and T47D breast cancer cells” (Eur J Med Chem, 2020).
